Results of several laboratories.
Protocols differ between the studies behind these lines.
Target: 3',5'-cyclic-AMP phosphodiesterase 4B (PDE4B, Homo sapiens, UniProt Q07343)
Effect on: enzyme activity
Action: inhibitor

`CN1C(=O)c2c(nn(Cc3ccc(-c4cccc(F)n4)cc3)c2Nc2ccccc2)N2C1=N[C@@H]1CCC[C@@H]12` gave an IC50 of over 0.1 µM.
With `COc1ccc([C@@H]2CN(C(=O)[C@@H](O)CO)C[C@@]2(C)[C@@H](C)O)cc1OC1CN(c2ccc(C)cn2)C1` the IC50 was 9e-05 µM.
For `CCn1c(-c2nc3ccc(C(=O)N4CCCC(N)C4)cc3n2C)cc2ccccc21` (centres unmarked), the IC50 was 25.1 µM.
`CSc1ccc(/C=C2/C(C)=C(CC(=O)O)c3cc(F)ccc32)cc1` gave an IC50 of over 100 µM.
With `COc1ccc(C2=NN(C3CCCCCC3)C(=O)C3CC=CCC23)cc1-c1ccc(C(=O)N2CCC[C@@H]2C(N)=O)cc1` (mixture of isomers) the Ki was 6.31 µM.
The IC50 of `CC(C)CC(=O)c1ccc(OC(F)F)c(O[C@@H]2CCOC2)c1` is reported as 0.089 µM (radiometric).
The Ki of `COc1ccc(C2=NN(C3CCCCCC3)C(=O)C3CC=CCC23)cc1-c1ccc(C(=O)N2CC[C@@H](O)C2)cc1` (mixture of isomers) is reported as 2 µM.
With `CCn1c(-c2nc3cc(C(=O)N4CCC[C@@H](N)C4)cc(OC)c3n2C)cc2cccnc21` the IC50 was 6.31 µM.
